# Screening data (PubChem)
# Sampled rows, rich in hits. Any-hit rate of the full collection: about 0.79%.
# hIAP block = human IAP inhibition; P09923; inhibition, % at 10 µM; 330,000 tested, 0.12% active; purified IAP, CDP-Star luminescence, 30 min;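 active means inhibition reaching a set limit with compound at 10 µM in the primary screen, cut at about 35% in these data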;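 further: plate controls were DMSO wells with enzyme for no effect and no-enzyme buffer wells for full effect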
# Target sequence (P09923 whole entry, looked up): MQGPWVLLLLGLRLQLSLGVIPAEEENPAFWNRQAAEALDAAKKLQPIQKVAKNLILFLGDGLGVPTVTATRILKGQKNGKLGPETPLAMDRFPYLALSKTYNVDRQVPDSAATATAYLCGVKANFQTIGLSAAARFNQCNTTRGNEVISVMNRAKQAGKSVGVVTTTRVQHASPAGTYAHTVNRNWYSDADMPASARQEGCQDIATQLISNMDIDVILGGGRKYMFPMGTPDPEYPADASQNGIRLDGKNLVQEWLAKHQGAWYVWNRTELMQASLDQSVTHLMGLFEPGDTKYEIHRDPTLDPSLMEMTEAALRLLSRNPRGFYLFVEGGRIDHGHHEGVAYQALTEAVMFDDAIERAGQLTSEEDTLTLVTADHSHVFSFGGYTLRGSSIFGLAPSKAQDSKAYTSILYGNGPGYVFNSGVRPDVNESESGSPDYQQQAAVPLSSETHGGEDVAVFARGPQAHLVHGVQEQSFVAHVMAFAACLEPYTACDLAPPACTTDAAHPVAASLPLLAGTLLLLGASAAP
# bIAP inh = intestinal alkaline phosphatase (bovine) inhibition; purified bovine IAP, CDP-star luminescence, 30 min; inhibition, % at 20 µM; 190,000 tested, under 10 active; AID 1019;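 active means over 50% inhibition of intestinal alkaline phosphatase at 20 µM in the single-dose screen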
#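 Assay system – bovine IAP enzyme · Quantity – bovine IAP at 1/65,000,000 final dilution · Detection – CDP-star luminescence signal · Times – 30 min reaction at room temperature · Also added – CDP-star substrate at 30 µM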
# bIAP act = increases bovine intestinal alkaline phosphatase activity. purified bovine IAP, CDP-star luminescence, 30 min; hits give high values; fold of DMSO-control signal, blank-subtracted. 200,000 tested, 0.17% active. activation factor at 20 µM;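 active means activation factor of 2 or more at 20 µM, a signal rise over negative controls twice the positive control's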
# mIAP activ = increases mouse intestinal alkaline phosphatase activity; muIAP, CDP-Star luminescence, 30 min; hits give high values; 1 = vehicle-only enzyme signal, 0 = enzyme-free wells; activation factor at 10 µM; 330,000 tested, 0.24% active;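 active means activation factor of at least 2 at 20 µM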
#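 Assay system: mouse IAP enzyme; reagent: chemiluminescent substrate CDP-Star; dosing: test compounds delivered from DMSO solution; schedule: 30 min at room temperature; measured by: luminescence from enzymatic CDP-Star hydrolysis; controls: DMSO-only wells and no-enzyme negative control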
# hIAP activ = increases human intestinal alkaline phosphatase activity. purified human IAP, CDP-Star luminescence, 30 min; hits give high values; 1 = vehicle-only enzyme, 0 = enzyme-free background. activation factor at 10 µM. 330,000 tested, 0.16% active. AID 2524;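 active means activation factor of the enzyme at least 2-fold when tested at 20 µM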
# mIAP inh = blocks mouse intestinal alkaline phosphatase. purified mouse IAP, CDP-Star luminescence, 30 min. inhibition, % at 10 µM. 330,000 tested, 0.2% active;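 active means inhibition of at least 40% at 10 µM in the primary screen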;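 further: plate controls were DMSO with enzyme for no effect and no enzyme wells for full effect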
# * marks the source's active call; other numbers are inactive results; i = inactive; · = no result given.
SMILES,hIAP block,bIAP inh,bIAP act,mIAP activ,hIAP activ,mIAP inh
OC[C@@H]1[C@@H](c2ccc(F)cc2)C(c2cccc(Cl)c2)=NN1c1ccccc1,·,·,·,2.13*,·,-113.0
O=C(Nc1ccccc1)Nc1ccc(Cl)c(S(=O)(=O)N2CCOCC2)c1,-5.4,2.2,1,2.82*,1.05,-182.4
CN(C)CCCNS(=O)(=O)c1ccc(N2CCC(c3ccc(Cl)cc3)=N2)cc1,-17.9,-124.8,2.2*,1.89,1.18,-88.6
Cc1cc(C)cc(NS(=O)(=O)c2c(C(=O)N3CCCCCC3)c(C)n(C)c2C)c1,-20.7,·,·,1.1,1.21,-10.5
COc1cccc(-n2c(SCc3ccccn3)nc3c(c2=O)SCC3)c1,-11.6,2.5,1,1.08,1.12,-7.8
O=C(Nc1cc(Cl)cc(Cl)c1)C(c1ccccc1)N1CCCCC1 (stereo not drawn),-11.8,4.6,1,2.98*,1.12,-197.8
Cc1ccc(OCCC(=O)OCC(=O)NC2CCCC2)cc1,9.8,·,·,0.943,0.902,5.7
CC(=O)c1ccc(-c2ccc(/C=C(/Sc3n[nH]c(C)n3)C(=O)O)o2)cc1,-25.8,·,·,0.737,1.26,26.3
Cc1ccc(S(=O)(=O)N(CC(=O)Nc2cccc(N(C)S(C)(=O)=O)c2)c2ccc(Cl)c(Cl)c2)cc1,-14.2,-35.5,1.4,2.58*,1.14,-158.0
COc1cccc(NC(=O)NC2CC(=O)N(c3ccc4c(c3)OCCO4)C2)c1 (stereo not drawn),-12.8,·,·,1.23,1.13,-23.2
COc1ccc(CN(CC2CCC(C(=O)O)CC2)C(=S)Nc2cccc(C)c2)cc1 (stereo not drawn),6.6,-139.8,2.4*,0.975,0.934,2.5
O=C(Nc1cccc(-c2cccc(F)c2)c1)C1CCN(CC2CCOC2)CC1 (stereo not drawn),-95.5,·,·,1.79,1.96,-78.9
CC(=O)c1ccc(OCc2ccc(Oc3c(Cl)cccc3[N+](=O)[O-])cc2)cc1,-203.5,9.1,0.9,0.899,3.04*,10.1
COc1ccc(N/C=C(\C=C\C#N)S(=O)(=O)c2ccccc2)cc1,-1.5,·,·,1.03,1.01,-2.7
Cc1ccc(C)c(CN2CCC(CNC(=O)Nc3ccc(Br)cc3F)CC2)c1,-40.2,·,·,3.21*,1.4,-220.7
O=C1CCC(=O)N1c1nc2n(n1)C(c1ccccc1)C=C(c1ccc(Br)cc1)N2 (stereo not drawn),-19.0,-19.1,1.2,1.07,1.19,-7.1
COc1ccc(CN(CC2CCC(C(=O)O)CC2)C(=S)Nc2ccccc2OC)cc1 (stereo not drawn),-2.9,-6.7,1.1,0.947,1.03,5.3
CN1C(=O)C(=O)/C(=C(/O)c2ccccc2)C1c1ccc(Br)cc1 (stereo not drawn),3.8,·,·,1.08,0.962,-8.1
Cc1ccc(NC(=O)Nc2cc(S(=O)(=O)N(C)C)ccc2C)cc1,-10.2,18.8,0.8,2.77*,1.1,-177.3
Cc1ccc(NC2=NC3(CCCC3)N=C(N)N2)c(C)c1,-6.9,-9.6,1.1,1.03,1.07,-3.3
CC(C)C(C(=O)O)N1C(=O)/C(=C/c2cccn2C)SC1=S (stereo not drawn),·,-9.6,1.1,·,·,·
COc1cccc(N(C(=O)CNC(=O)c2ccco2)C(C(=O)NC2CCCCC2)c2ccncc2)c1 (stereo not drawn),-14.8,-4.7,1,1.06,1.15,-6.1
OC[C@@H]1[C@@H](c2ccc(Cl)cc2)C(c2ccccc2)=NN1c1ccccc1,·,·,·,2.05*,·,-104.9
COc1ccc(N(CC(=O)NCCOc2ccccc2)S(=O)(=O)c2ccc(C)cc2)cc1,-20.7,·,·,1.07,1.21,-6.9
Cc1c(NC(=O)C(C)Sc2nccn2C)c(=O)n(-c2ccccc2)n1C (stereo not drawn),-33.6,·,·,1.21,1.34,-21.2
SMILES,hIAP block,bIAP inh,bIAP act,mIAP activ,hIAP activ,mIAP inh
COc1cccc(NC(=O)Nc2cc(Cl)ccc2C)c1,15.7,-16.5,1.2,2.23*,0.843,-122.7
COc1ccc(CCNC(=O)CSc2cn(Cc3cccc(C)c3)c3ccccc23)cc1OC,7.2,13.2,0.9,2.25*,0.928,-124.8
CCCCN1C(=O)C2(NNc3ccccc3O2)c2ccccc21 (stereo not drawn),24.5,-169.0,2.7*,0.947,0.755,5.3
CC(=O)Nc1ccc(NC(=O)C(C)OC(=O)c2oc3ccccc3c2C)cc1 (stereo not drawn),1.8,·,·,1.06,0.982,-6.2
S=C(Nc1cccc(Cl)c1)NC1CC2CCCC(C1)N2C1CCCC1 (stereo not drawn),-3.7,-0.9,1,2.2*,1.04,-119.6
CC(C)NC[C@@H](O)c1ccc(O)c(O)c1,-5.4,10.8,0.9,0.57,1.05,43.0*
Clc1cccc(Cl)c1CSc1nnc(-c2ccncc2)s1,-105.8,·,·,0.984,2.06*,1.6
O=C(NC(=S)NNC(=O)c1cc2ccccc2cc1O)c1ccco1,-124.1,7.5,0.9,0.654,2.24*,34.6
COc1ccc(CCNC(=O)c2cc(-c3cc(C)cc(C)c3O)n[nH]2)cc1OC,-79.0,·,·,1.15,1.79,-14.9
N#CC1CC(c2ccc([N+](=O)[O-])cc2)=NN1c1ccc([N+](=O)[O-])cc1 (stereo not drawn),8.6,4.6,1,0.758,0.914,24.2
COc1ccc(NC(=O)NCCCCc2ccccc2)cc1OC,-35.1,·,·,1.42,1.35,-42.0
CC(C)Cn1c(-c2ccccc2)nc(=S)c2c1CCCC2,-4.0,26.2,0.7,0.907,1.04,9.3
COCCNC(=O)c1onc(CSc2ccc(F)cc2)c1C(=O)NCCOC,14.5,·,·,1.09,0.855,-9.5
COc1cccc(CNC(=O)CCC2CCCN(C(=O)c3cc(C4CC4)[nH]n3)C2)c1 (stereo not drawn),-31.9,-123.4,2.2*,1.09,1.32,-9.5
O=S(=O)(c1ccc(N2CCC(c3ccc(Cl)cc3)=N2)cc1)N(CCO)CCO,-6.0,-168.2,2.7*,2.2*,1.06,-120.4
Cc1ccc(Cl)cc1-n1ncc2c(NNC(=O)c3ccco3)ncnc21,-140.2,-37.2,1.4,0.929,2.4*,7.1
O=C(N/N=C/c1cc(Br)cc(Br)c1O)c1cccc(S(=O)(=O)N2CCOCC2)c1,-47.3,·,·,0.587,1.47,41.3*
Cc1ccc(NC(=S)Nc2ccc(OC(F)F)c(Cl)c2)cc1Cl,·,22.5,0.8,·,·,·
CC(=O)OCCCN1c2ccccc2Nc2nnc(-c3ccccc3)cc21,-1.5,i,27.8*,3.5*,1.01,-249.7
CCCN1CCN(CCCNC(=O)c2ccc3nc(N4CCC(C)CC4)sc3c2)CC1,5.6,·,·,1.06,0.944,-6.3
CCN(CC)C(=O)c1ccc(/C=C/c2c[nH]c3ccccc23)[n+](C)c1,-1.7,-0.4,1,0.896,1.02,10.4
O=C(Nc1ccc(Br)cc1)Nc1ccccc1Cl,-8.7,·,·,2*,1.09,-100.4
Cc1c(Cl)cccc1NC(=O)NC1CCCCC1,8.6,39.0,0.6,1.14,0.914,-13.5
O=C(Nc1cccc(Cl)c1)Nc1cc(S(=O)(=O)N2CCOCC2)ccc1N1CCCC1,-18.2,-2.1,1,3.72*,1.18,-272.3
COc1ccc(Br)cc1/C=N/N1C(=O)CSC1=S,-7.6,·,·,0.809,1.08,19.1
